# High-throughput results deposited in PubChem BioAssay by several laboratories.
# NPY-Y1 PAM-ag = NPY-Y1 receptor potentiators or agonists, primary screen, cell-based | Neuropeptide Y receptor type 1 (Homo sapiens), P25929 | NPY-Y1 expressing cells, potentiator/agonist activation | activation, % at 3.6 µM | 220,000 tested, 0.37% active; in the data active = activation above about 33%, passing the limit was not always enough;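 also: cells stimulated with NPY at EC10 then isoproterenol at EC100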
# EP2 antag = human EP2 receptor antagonists, primary screen, TR-FRET cAMP, C6 glioma cells. 260,000 tested, 0.52% active. C6 glioma cells expressing human EP2; cells stimulated with saturating PGE2. inhibition, % at 25 µM. Prostaglandin E2 receptor EP2 subtype (Homo sapiens), P43116;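 active = percent inhibition above 40 after rounding to a whole number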;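 also: rat C6 glioma host cells with rolipram phosphodiesterase inhibitor present; the protocol text gives 20 µM as final concentration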
# NPY2 pot ag = NPY-Y2 potentiators or agonists, primary screen, cell-based; Neuropeptide Y receptor type 2 (Homo sapiens), P49146; cells expressing NPY-Y2, potentiator/agonist read-out; activation, % at 3.6 µM; 220,000 tested, 0.45% active; in the data active = activation above about 27%;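 also: cells stimulated with NPY near EC25 plus isoproterenol at EC100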
# Target sequence (P49146 whole entry, looked up): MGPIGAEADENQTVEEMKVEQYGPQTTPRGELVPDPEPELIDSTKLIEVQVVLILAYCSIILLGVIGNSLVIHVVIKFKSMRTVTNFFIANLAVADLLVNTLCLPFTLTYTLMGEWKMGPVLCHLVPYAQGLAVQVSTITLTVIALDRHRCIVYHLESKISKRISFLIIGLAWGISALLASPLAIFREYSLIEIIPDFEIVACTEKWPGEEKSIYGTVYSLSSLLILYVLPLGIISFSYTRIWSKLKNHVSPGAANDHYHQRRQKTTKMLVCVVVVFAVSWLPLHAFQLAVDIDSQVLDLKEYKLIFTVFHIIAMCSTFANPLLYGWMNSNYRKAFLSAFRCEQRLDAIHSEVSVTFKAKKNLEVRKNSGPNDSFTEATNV
# NPY-Y2 antag = NPY-Y2 receptor antagonists, primary screen, cell-based. inhibition, % at 2.7 µM. AID 793, 2007. 140,000 tested, 0.99% active. NPY-Y2 expressing cells, antagonist mode. Neuropeptide Y receptor type 2 (Homo sapiens), P49146; in the data active = inhibition above about 17%
# NPY-Y1 antag = NPY-Y1 receptor antagonists, primary screen, cell-based. Neuropeptide Y receptor type 1 (Homo sapiens), P25929. HEK293-CNG Y1 cells, membrane potential fluorescence; NPY at EC95, then isoproterenol. inhibition, % at 3.6 µM. 200,000 tested, 1% active;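 active = inhibition above the campaign mean inhibition of all tested compounds plus 3 SD, cut at about 20% in these data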
#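 Test system: HEK293 cells co-expressing NPY Y1 receptor and cyclic-nucleotide gated channel; Also added: NPY (25 nM), isoproterenol (1 µM), Ro 20-1724 (25 µM); Compound dosing: one concentration, 3.6 µM, in 0.4% DMSO; Timing: dye 3 h, compound 60 min room temperature, stimulation 45 min; Technique: Membrane-potential fluorescent dye readout.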
# EP2 modulator = EP2 receptor modulators, cAMP readout, primary screen, cell-based, HTRF cAMP, PGE2 stimulation; EP2-expressing cells, cAMP HTRF FRET, PGE2 co-stimulation; induction, % at 25 µM; 260,000 tested, 0.83% active; AID 940, 2007;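 active = compounds whose cAMP rise, as percent of the full-agonist control response, exceeds 60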;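 also: rat C6 glioma line stably carrying human EP2 under a CMV promoter; the protocol text gives 20 µM as final concentration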
# NPY1 antag ctr = NPY-Y1 receptor antagonists, selectivity check, counter-screen for NPY-Y2 antagonist project, cell-based; shares compounds with NPY-Y2 antag; cell-based NPY-Y1 antagonism counterscreen; inhibition, % at 3.6 µM; 710 tested, 19% active; AID 1256, 2008; in the data active = inhibition above about 20%;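 also: cells challenged with NPY then isoproterenol with cAMP sensed through a CNG channel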
# NPY-Y2 ant conf = NPY-Y2 receptor antagonists, retest of hits, confirmation, HEK293-CNG cells, membrane potential fluorescence, triplicate; shares compounds with NPY-Y2 antag; HEK293 NPY-Y2 CNG channel; inhibition, % at 2.8 µM; 710 tested, 32% active; AID 1257, 2008;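 active = mean inhibition of triplicate wells above the hit cutoff set in the primary screen, cut at about 17% in these data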
# Hits are given with their value; 0 = inactive; - = no result given. Most compounds without a hit are left out; they make up all but 2.8% or so of the library.
SMILES,NPY-Y1 PAM-ag,EP2 antag,NPY2 pot ag,NPY-Y2 antag,NPY-Y1 antag,EP2 modulator,others
COc1ccccc1CC(=O)Nc1nnc(C(C)C)s1,-,0,-,-,-,0,
CCn1c(CN2CCCC(c3nc(-c4cccnc4)n[nH]3)C2)nc2ccccc21 (centres undefined),-,-,-,-,-,0,
O=C(c1ccc(O)cc1)c1ccc(C(=O)c2ccc(O)cc2)cc1,0,0,0,0,0,0,
O=C1ON=C(c2ccccc2)/C1=C/c1ccco1,0,95.8,0,-,0,0,
Cc1ccc(NC(=S)N2CCC(N(C)CC3CCCO3)CC2)cc1 (centres undefined),0,0,0,-,0,0,
CCOc1ccc2[nH]c(=O)c(C(c3nnnn3Cc3ccco3)N3CCCC(C)C3)cc2c1 (centres undefined),0,0,0,17.7,0,0,NPY1 antag ctr=0;NPY-Y2 ant conf=0
CN(C)S(=O)(=O)c1ccc(S(=O)(=O)N2CCc3ccccc3C2)cc1,-,0,-,-,-,0,
Cc1ccc(N(CC(=O)NCCc2ccc(F)cc2)S(=O)(=O)c2ccc(Cl)c([N+](=O)[O-])c2)c(C)c1,68,0,39,0,0,0,
O=C(N/N=C/c1ccccc1)NC1CCCCC1,0,0,0,0,0,64,
CN(Cc1ccccc1)CC(O)COc1ccc(CNCc2cccnc2)cc1 (centres undefined),0,0,0,-,0,0,
Cn1c(=O)n(CC(=O)NCc2cccs2)c2cccnc21,-,-,-,-,-,0,
CC1=N[C@@](C)(COC(=O)[C@]2(C)N[C@](C)(CO)CO2)COC1=O,-,47.7,-,-,-,0,
Cc1ccc(CNC(=O)CSc2nc3c(sc4ccccc43)c(=O)n2CCCN2CCCC2)cc1,0,0,0,-,20.7,0,
CC(=O)O[C@H]1CC[C@@]2(C)C(C[C@@H](OC(C)=O)[C@]3(C)C2CC[C@@]2(C)[C@H](c4ccoc4)OC(=O)[C@H]4O[C@]423)C1(C)C (some centres undefined),-,0,-,-,-,0,
NCC(O)c1ccc(O)c(O)c1 (centres undefined),-,0,-,-,-,66,
CCCCN(CCCC)CP(=O)(c1ccccc1)c1ccccc1,0,0,0,26,28,0,
Cc1ccc2cc(CN(Cc3ccco3)Cc3nnnn3C3CCCCC3)c(=O)[nH]c2c1C,-,0,-,-,-,70.2,
CC(NC(=O)Cn1cc(C(=O)c2ccco2)c2ccccc21)c1ccccc1 (centres undefined),-,0,-,-,-,0,
Oc1ccccc1-c1nc(/C=C/c2ccccc2)nn1-c1ccccc1,0,0,0,0,0,0,
CCOC(=O)N1CCN(c2ncnc3c2[nH]c2ccc(F)cc23)CC1,0,0,0,0,0,0,
C=CCn1c2cc(C)sc2c2cnn(CC(=O)Nc3c(C)nn(C)c3C)c(=O)c21,-,-,-,-,-,0,
COC(=O)c1cc(-c2ccc(C=C3C(=O)OC4(CCCC4)OC3=O)o2)ccc1Cl,-,88,-,-,-,0,
CN(C(=O)CN1C(=O)[C@H]2CCCN2C(=O)c2ccccc21)C1CCCCC1,-,0,-,-,-,0,
CCCN(c1ccc(C(=O)OC)cc1)S(=O)(=O)c1ccccc1,0,0,0,-,0,0,
CCN1/C(=C/c2ccc3cc(C)ccc3[n+]2C)Sc2ccc3sccc3c21,0,45.4,0,-,0,0,
SMILES,NPY-Y1 PAM-ag,EP2 antag,NPY2 pot ag,NPY-Y2 antag,NPY-Y1 antag,EP2 modulator,others
CCS(=O)(=O)N1Cc2ccccc2CC1C(=O)Nc1nc2ccc(C)cc2s1 (centres undefined),46.2,0,30.8,0,0,0,
Cc1ccc(NC(=O)CSc2nc(-c3ccco3)c(C#N)c(=O)[nH]2)cc1,-,0,-,-,-,0,
COc1cc(S(=O)(=O)N(Cc2ccccc2)Cc2cccc(OC)c2OC)ccc1-n1cnnn1,-,0,-,-,-,0,
CC(C)CCNC(=O)C(c1ccco1)N(Cc1cccs1)C(=O)Cn1nnc2ccccc21 (centres undefined),0,0,0,0,24,0,
c1ccc(CN2CCC3(CC2)SSC2(CCN(Cc4ccccc4)CC2)SS3)cc1,-,45,-,-,-,0,
Cn1c(=O)oc2cc(S(=O)(=O)NC3CCN(Cc4ccccc4)C3)ccc21 (centres undefined),-,0,-,-,-,0,
COc1ccc(-c2nnc(SC(C)C(=O)NCc3ccc4c(c3)OCO4)n2Cc2ccco2)cc1 (centres undefined),0,0,0,51.0,37.5,0,
COC(=O)C(=O)Nc1nnc(Cc2ccccc2)s1,-,0,-,-,-,0,
CCOc1ccc(Cc2nccc3cc(OCC)c(OCC)cc23)cc1OCC,-,0,-,-,-,0,
Cc1cc[nH]c(=O)c1NCc1cc2c(C)nn(-c3ccccc3)c2[nH]c1=O,-,46,-,-,-,0,
O=S1(=O)CCN(c2ccccc2CC(c2c[nH]c3ccccc23)c2c[nH]c3ccccc23)CC1,-,52.4,-,-,-,0,
Cc1noc(C)c1C(=O)Nc1nc(C23CC4CC(CC(C4)C2)C3)cs1,45,0,72,0,0,0,
CC[C@H]1CN(C)[C@@H]2Cc3c([nH]c4ccccc34)C(=O)C[C@H]1[C@H]2C(=O)OC,-,52.4,-,-,-,0,
COC(=O)CN1C(=S)N(Cc2ccccc2)C(=O)C1CC(=O)Nc1ccc(Br)cc1 (centres undefined),44,0,35,0,0,0,
COc1cccc(NC(=O)c2ccc(NCCCN3CCC(C)CC3)c([N+](=O)[O-])c2)c1,0,0,0,-,0,0,
COC(=O)c1c(NC(=O)c2ccccc2F)sc(C(=O)NC2CCCCC2)c1C,-,0,-,-,-,0,
CCCc1nc(SCC(=O)N(C(C)C)C(C)C)c2ccccc2n1,-,0,-,-,-,0,
Cc1c(C(=O)N/N=C/c2cccnc2)sc(=S)n1C,57,0,54,0,0,0,
Cc1cc2cc3c(cc2nc1SCC(=O)Nc1cccc(F)c1)OCO3,-,0,-,-,-,66,
Cc1ccc(C)c2[nH]c(=O)c(CN(Cc3nnnn3C3CCCCC3)CC3CCCO3)cc12 (centres undefined),0,0,0,0,0,0,
COc1cccc(N2CCN(CC(=O)Nc3ncc(C)s3)CC2)c1,-,0,-,-,-,0,
COc1ccc(OC)c(C(=O)CSc2nc(C)cc(C)c2C#N)c1,-,0,-,-,-,0,
COc1ccc(C2CC(c3ccc(NS(C)(=O)=O)cc3)=NN2C(C)=O)cc1OC (centres undefined),-,0,-,-,-,0,
COc1ccc(/C(O)=C2/C(=O)C(=O)N(Cc3cccnc3)C2c2cccnc2)cc1F (centres undefined),-,0,-,-,-,0,
